The record followed here is ChEMBL document CHEMBL4732167, “Structure based design, synthesis, and biological evaluation of imidazole derivatives targeting dihydropteroate synthase enzyme” (Bioorg Med Chem Lett, 2021).

A short description of assay [1]: Antioxidant activity assessed as DPPH radical scavenging activity at 100 dilution. In kind it is functional.
Another assay deals with Plasmodium falciparum. The assay is described as follows: Antimalarial activity against Plasmodium falciparum assessed as parasite growth inhibition. In kind it is functional, organism-based.
Assay [2] is described as follows: Antioxidant activity assessed as nitric oxide radical scavenging activity at 75 ug/ml (reference value: 25.8 to 41.6 %). In kind it is functional. The conditions noted are these: dose 75.0 µg/ml. In a few lines: (§1)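 Nitric oxide radical scavenging was tested at 0, 25, 50, 75 and 100 µg/ml of compound.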
A further assay has as its system Pseudomonas aeruginosa. Briefly: Antibacterial activity against Pseudomonas aeruginosa MTCC 1688 assessed as bacterial growth inhibition. In kind it is functional.
A further assay relates to Bacteria. Briefly: Antibacterial activity against ESBL-producing bacteria assessed as bacterial growth inhibition. It counts as functional. A digest of the protocol:
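Values are minimum inhibitory concentrations (MIC) in µg/mL, determined at an outside microbiology laboratory.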

For assay [3], the system named is Staphylococcus aureus. The assay is described as follows: Antibacterial activity against methicillin-resistant Staphylococcus aureus assessed as inhibition of bacterial growth. In kind it is functional. A digest of the protocol: (§2)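 Growth inhibition of the drug-resistant strain was read out as the minimum inhibitory concentration (MIC), reported in µg/mL. The same protocol was also run on an ESBL strain.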

In the next assay the test system is Aspergillus niger. Briefly: Antifungal activity against Aspergillus niger MTCC 282 assessed as fungal growth inhibition. It counts as functional.
The nature of assay [4]: Antioxidant activity assessed as DPPH radical scavenging activity at 25 ug/ml (reference value: 22 to 40.2 %). It counts as functional. Particulars: dose 25.0 µg/ml. In a few lines: (§3)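 DPPH radical scavenging was measured at 0, 25, 50, 75 and 100 µg/ml of each compound. Ascorbic acid was the reference.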
Assay [5] can be described thus: Antioxidant activity assessed as hydrogen peroxide radical scavenging activity at 75 ug/ml (reference value: 23.6 to 43.1 %). It counts as functional. Particulars: dose 75.0 µg/ml. In a few lines:
(§4)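 Hydrogen peroxide scavenging was measured across a compound series of 0, 25, 50, 75 and 100 µg/ml.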

Assay [6] in a line: Antioxidant activity assessed as hydrogen peroxide radical scavenging activity at 100 ug/ml (reference value: 23.6 to 43.1 %). Particulars: dose 100.0 µg/ml. In kind it is functional. A digest of the protocol: as §4
Assay [7] in a line: Antioxidant activity assessed as hydrogen peroxide radical scavenging activity at 25 ug/ml (reference value: 23.6 to 43.1 %). It counts as functional. The conditions noted are these: dose 25.0 µg/ml. In a few lines: as §4
A further assay has as its system Aspergillus clavatus. The assay is described as follows: Antifungal activity against Aspergillus clavatus MTCC 1323 assessed as fungal growth inhibition. In kind it is functional.
A short description of assay [8]: Antioxidant activity assessed as nitric oxide radical scavenging activity at 25 ug/ml (reference value: 25.8 to 41.6 %). In kind it is functional. Particulars: dose 25.0 µg/ml. In a few lines: as §1
Assay [9] in a line: Antioxidant activity assessed as DPPH radical scavenging activity at 75 ug/ml (reference value: 22 to 40.2 %). In kind it is functional. The conditions noted are these: dose 75.0 µg/ml. A digest of the protocol: as §3
Assay [10] is described as follows: Antioxidant activity assessed as DPPH radical scavenging activity at 50 ug/ml (reference value: 22 to 40.2 %). It counts as functional. The conditions noted are these: dose 50.0 µg/ml. A digest of the protocol: as §3
Assay [11] concerns Mycobacterium tuberculosis. The assay is described as follows: Antibacterial activity against Mycobacterium tuberculosis H37Rv assessed as bacterial growth inhibition. In kind it is functional.
Assay [12] can be described thus: Antioxidant activity assessed as DPPH radical scavenging activity at 100 ug/ml (reference value: 22 to 40.2 %). In kind it is functional. The conditions noted are these: dose 100.0 µg/ml. A digest of the protocol: as §3
Another assay has as its system Enterococcus. Briefly: Antibacterial activity against vancomycin-resistant Enterococcus assessed as inhibition of bacterial growth. It counts as functional. A digest of the protocol: as §2
Assay [13] is described as follows: Antioxidant activity assessed as nitric oxide radical scavenging activity at 100 ug/ml (reference value: 25.8 to 41.6 %). In kind it is functional. Particulars: dose 100.0 µg/ml. A digest of the protocol:
as §1

The subject of another assay is Streptococcus pyogenes. The assay is described as follows: Antibacterial activity against Streptococcus pyogenes MTCC 442 assessed as bacterial growth inhibition. It counts as functional.
Assay [14] is described as follows: Antioxidant activity assessed as nitric oxide radical scavenging activity at 50 ug/ml (reference value: 25.8 to 41.6 %). In kind it is functional. The conditions noted are these: dose 50.0 µg/ml. In a few lines:
as §1

The subject of assay [15] is Staphylococcus aureus. Briefly: Antibacterial activity against Staphylococcus aureus MTCC 96 assessed as bacterial growth inhibition. It counts as functional.
Assay [16] is described as follows: Antioxidant activity assessed as hydrogen peroxide radical scavenging activity at 50 ug/ml (reference value: 23.6 to 43.1 %). It counts as functional. The conditions noted are these: dose 50.0 µg/ml. In a few lines: as §4
The next assay has as its system Escherichia coli. Briefly: Antibacterial activity against Escherichia coli MTCC 443 assessed as bacterial growth inhibition. In kind it is functional.
The next assay relates to Candida albicans. The assay is described as follows: Antifungal activity against Candida albicans MTCC 227 assessed as fungal growth inhibition. It counts as functional.

In brackets after ≈: the same amount, converted by molar mass.

For the molecule `CC(=O)c1c(C)nc(SCC(=O)Nc2ccc(OCc3ccc(F)cc3)cc2)n1-c1ccc(F)cc1`, the Activity in [1] was 89.4%; in assay [2], 70.3%; in [4] it was 34.8%; in assay [5], 63.1%; in assay [6], 71.2%; in [7], 46.1%. The Activity in [8] is 46.8%; in assay [9] it was 71.6%; in [10], 56.4%; in assay [12] it was 89.4%; in [13], 89.6%; in assay [14], 60.4%. For the same molecule, the Activity in [16] worked out at 53.4%. Also, the IC50 in the assay on Plasmodium falciparum worked out at 0.82 µg/mL (≈ 1.62 µM). The minimum inhibitory concentration (MIC) in the assay on Pseudomonas aeruginosa was 100 µg/mL (≈ 197 µM); with Bacteria, 250 µg/mL (≈ 493 µM); with Staphylococcus aureus [3], 100 µg/mL (≈ 197 µM); in [11] it was 100 µg/mL (≈ 197 µM); with Enterococcus, 125 µg/mL (≈ 246 µM); with Streptococcus pyogenes it was 125 µg/mL (≈ 246 µM). In addition, the minimum inhibitory concentration (MIC) in the assay with Staphylococcus aureus [15] was 62.5 µg/mL (≈ 123 µM); in the assay with Escherichia coli it was 125 µg/mL (≈ 246 µM). Moreover, the MFC worked out at 1000 µg/mL (≈ 1970 µM) in the assay on Aspergillus niger, 500 µg/mL (≈ 985 µM) in the assay with Aspergillus clavatus and 500 µg/mL (≈ 985 µM) with Candida albicans.
In the case of `O=C1O[C@H]([C@@H](O)CO)C(O)=C1O`, the Activity in assay [1] is 91.7%; in assay [2] it was 89%; in assay [4] it was 75.1%; in assay [5], 89%; in assay [6], 91.7%; in [7], 75.1%. For the same molecule, the Activity was found to be 75.1% in assay [8]; 89% in assay [9]; 80.6% in assay [10]; 91.7% in assay [12]; 91.7% in assay [13]; 80.6% in assay [14]. The Activity in [16] is 80.6%.
In the case of `CC(=O)c1c(C)nc(SCC(=O)Nc2ccc(OC(=O)c3cccs3)cc2)n1-c1ccc(F)cc1`, the Activity in [1] was found to be 89.6%; in [2] it was 79.5%; in [4], 44.3%; in assay [5] it was 67.6%; in [6], 79.6%; in [7], 48.6%. The Activity in [8] stood at 50.6%; in assay [9] it was 65.4%; in assay [10], 51.4%; in assay [12] it was 89.6%; in assay [13], 89.1%; in assay [14], 59.3%. Besides, the Activity in assay [16] was 59.3%. Besides, the IC50 in the assay on Plasmodium falciparum was determined as 1.14 µg/mL (≈ 2.24 µM). Also, the MIC in the assay with Pseudomonas aeruginosa was found to be 62.5 µg/mL (≈ 123 µM); with Bacteria, 125 µg/mL (≈ 245 µM); with Staphylococcus aureus [3] it was 250 µg/mL (≈ 491 µM); in assay [11] it was 100 µg/mL (≈ 196 µM); in the assay with Enterococcus, 125 µg/mL (≈ 245 µM); in the assay with Streptococcus pyogenes it was 125 µg/mL (≈ 245 µM). Also, the MIC is 125 µg/mL (≈ 245 µM) in the assay with Staphylococcus aureus [15] and 100 µg/mL (≈ 196 µM) in the assay with Escherichia coli. The minimum fungicidal concentration (MFC) in the assay on Aspergillus niger amounted to 500 µg/mL (≈ 981 µM); with Aspergillus clavatus it was 250 µg/mL (≈ 491 µM); with Candida albicans it was 500 µg/mL (≈ 981 µM).
